Reference: ChEMBL document CHEMBL1122627, “Synthesis of certain hydroxy analogues of the antimalarial drug primaquine and their in vitro methemoglobin-producing and glutathione-depleting activity in human erythrocytes” (1984)
“And” between values parts separate entries of the source, which are not always exact repeats. Equal entries are not always repeated.

Columns and labels:
Assay type in all cases: functional
Homo sapiens [1] = organism: Homo sapiens; test: In vitro methemoglobin (metHb) forming activity in normal human erythrocytes at 0.05 mM
Summary of the method: (§1)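 Blood (30–40 mL) from normal or G6PD-deficient human volunteers, anticoagulated with sodium edetate. Washed erythrocytes suspended to 50% in buffered dextrose saline, incubated with each compound at 37 °C for 2 h. Reaction stopped on ice for 5 min. Cells spun at 1500g for 10 min at 5 °C, washed twice in ice-cold buffered saline dextrose, resuspended to 50%.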

Homo sapiens [2] = organism: Homo sapiens; test: In vitro decreasing the GSH content in normal in human erythrocytes at 0.01 mM; summary of the method: as §1
Homo sapiens [3] = organism: Homo sapiens; test: In vitro methemoglobin (metHb) forming activity in normal human erythrocytes.; summary of the method: as §1
Homo sapiens [4] = organism: Homo sapiens; test: In vitro decreasing the GSH content in normal in human erythrocytes at 0.05 mM; summary of the method: as §1
Homo sapiens [5] = organism: Homo sapiens; test: In vitro methemoglobin (metHb) forming activity in Glucose-6-phosphate dehydrogenase- (G6PD-) deficient human erythrocytes at 0.05 mM; summary of the method: as §1

With `CC(CCCN)Nc1cc(O)cc2cccnc12` (stereo unspecified) the Methemoglobin (Homo sapiens [1]) was 1.1%, the “GSH level (mg)” value (Homo sapiens [2]) was 63.8% and 45.8% and the Methemoglobin (Homo sapiens [3]) was 1.1%. For the same molecule, the GSH level (Homo sapiens [4]) was 63.4% and 44.8% and the Methemoglobin (Homo sapiens [5]) was 1.7% and 1.2%.

With `COc1cc(N)c2ncccc2c1O` the Methemoglobin (Homo sapiens [1]) was 34.2% and the Methemoglobin (Homo sapiens [5]) was 43.8% and 22.3%.

For `Nc1cc(O)c(O)c2cccnc12` [5,6-DIHYDROXY-8-AMINOQUINOLINE], the Methemoglobin (Homo sapiens [1]) was 22.3% and the Methemoglobin (Homo sapiens [3]) was 4.8%.

In the case of `CC(CCCN)Nc1cc(O)c(O)c2cccnc12` (stereo unspecified) [5-HYDROXYDESMETHYLPRIMAQUINE], the Methemoglobin (Homo sapiens [1]) is reported as 16.3% and the Methemoglobin (Homo sapiens [3]) is reported as 4.2%.

In the case of `COc1cc(NC(C)CCCN)c2ncccc2c1O` (stereo unspecified) [5-HYDROXYPRIMAQUINE], the Methemoglobin (Homo sapiens [1]) is reported as 12.8% and the Methemoglobin (Homo sapiens [3]) is reported as 3.4%.

For `COc1cc(NC(C)CCCN)c2ncccc2c1` (stereo unspecified) [PRIMAQUINE], the Methemoglobin (Homo sapiens [1]) was 1%, the GSH level (Homo sapiens [4]) was 60% and 47.4% and the Methemoglobin (Homo sapiens [5]) was 1.3%.
